This is an account of results in ChEMBL document CHEMBL4725242, “Discovery of GS-9688 (Selgantolimod) as a Potent and Selective Oral Toll-Like Receptor 8 Agonist for the Treatment of Chronic Hepatitis B” (J Med Chem, 2020).

The target in data set [1] is T1, Toll-like receptor 7 (Homo sapiens, UniProt Q9NYK1).
T1 sequence (Q9NYK1 whole entry): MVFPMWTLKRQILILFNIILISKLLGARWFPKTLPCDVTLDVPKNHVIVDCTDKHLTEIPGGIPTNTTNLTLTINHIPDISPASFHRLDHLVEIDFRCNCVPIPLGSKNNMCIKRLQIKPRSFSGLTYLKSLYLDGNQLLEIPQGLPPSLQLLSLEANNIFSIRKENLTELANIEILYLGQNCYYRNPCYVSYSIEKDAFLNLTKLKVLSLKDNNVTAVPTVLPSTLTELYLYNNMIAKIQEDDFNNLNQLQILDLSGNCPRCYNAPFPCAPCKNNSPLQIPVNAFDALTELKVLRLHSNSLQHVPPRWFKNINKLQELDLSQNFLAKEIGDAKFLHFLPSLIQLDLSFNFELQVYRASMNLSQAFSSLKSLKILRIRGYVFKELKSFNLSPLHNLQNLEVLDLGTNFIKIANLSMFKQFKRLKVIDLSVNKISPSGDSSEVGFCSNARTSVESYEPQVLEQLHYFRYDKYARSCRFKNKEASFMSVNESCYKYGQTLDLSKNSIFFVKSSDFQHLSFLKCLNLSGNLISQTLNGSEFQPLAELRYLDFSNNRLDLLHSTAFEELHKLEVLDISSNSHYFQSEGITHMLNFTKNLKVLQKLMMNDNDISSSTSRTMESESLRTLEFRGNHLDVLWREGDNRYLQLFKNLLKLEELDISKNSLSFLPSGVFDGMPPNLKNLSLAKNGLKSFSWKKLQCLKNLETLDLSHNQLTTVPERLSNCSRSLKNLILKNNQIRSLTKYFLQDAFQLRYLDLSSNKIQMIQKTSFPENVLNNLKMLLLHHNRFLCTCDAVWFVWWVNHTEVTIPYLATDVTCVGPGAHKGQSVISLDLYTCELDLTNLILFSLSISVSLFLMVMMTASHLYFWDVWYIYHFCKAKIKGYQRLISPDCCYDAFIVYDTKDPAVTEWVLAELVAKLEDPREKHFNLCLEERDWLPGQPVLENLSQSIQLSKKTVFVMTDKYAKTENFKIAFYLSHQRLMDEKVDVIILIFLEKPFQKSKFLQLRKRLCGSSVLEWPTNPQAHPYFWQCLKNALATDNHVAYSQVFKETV
Briefly: Agonist activity at TLR7 in human cryopreserved PBMC assessed as induction of IFNalpha production measured after 24 hrs. The method in brief:
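Cryopreserved healthy-donor human PBMC, recovered 2 h at 37°C/5% CO2, then 100k cells/well in RPMI/10% FBS exposed 24 h at 37°C to a 10-point half-log dilution series (0.5% final DMSO). Supernatant IFNα-2a quantified by MSD electrochemiluminescence immunoassay. For the ratio, divided by the IL-12p40 EC50 from the same PBMC screen.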

Data set [2] deals with T2, Interferon-induced helicase C domain-containing protein 1 (Homo sapiens) (UniProt Q9BYX4).
T2 sequence (whole entry): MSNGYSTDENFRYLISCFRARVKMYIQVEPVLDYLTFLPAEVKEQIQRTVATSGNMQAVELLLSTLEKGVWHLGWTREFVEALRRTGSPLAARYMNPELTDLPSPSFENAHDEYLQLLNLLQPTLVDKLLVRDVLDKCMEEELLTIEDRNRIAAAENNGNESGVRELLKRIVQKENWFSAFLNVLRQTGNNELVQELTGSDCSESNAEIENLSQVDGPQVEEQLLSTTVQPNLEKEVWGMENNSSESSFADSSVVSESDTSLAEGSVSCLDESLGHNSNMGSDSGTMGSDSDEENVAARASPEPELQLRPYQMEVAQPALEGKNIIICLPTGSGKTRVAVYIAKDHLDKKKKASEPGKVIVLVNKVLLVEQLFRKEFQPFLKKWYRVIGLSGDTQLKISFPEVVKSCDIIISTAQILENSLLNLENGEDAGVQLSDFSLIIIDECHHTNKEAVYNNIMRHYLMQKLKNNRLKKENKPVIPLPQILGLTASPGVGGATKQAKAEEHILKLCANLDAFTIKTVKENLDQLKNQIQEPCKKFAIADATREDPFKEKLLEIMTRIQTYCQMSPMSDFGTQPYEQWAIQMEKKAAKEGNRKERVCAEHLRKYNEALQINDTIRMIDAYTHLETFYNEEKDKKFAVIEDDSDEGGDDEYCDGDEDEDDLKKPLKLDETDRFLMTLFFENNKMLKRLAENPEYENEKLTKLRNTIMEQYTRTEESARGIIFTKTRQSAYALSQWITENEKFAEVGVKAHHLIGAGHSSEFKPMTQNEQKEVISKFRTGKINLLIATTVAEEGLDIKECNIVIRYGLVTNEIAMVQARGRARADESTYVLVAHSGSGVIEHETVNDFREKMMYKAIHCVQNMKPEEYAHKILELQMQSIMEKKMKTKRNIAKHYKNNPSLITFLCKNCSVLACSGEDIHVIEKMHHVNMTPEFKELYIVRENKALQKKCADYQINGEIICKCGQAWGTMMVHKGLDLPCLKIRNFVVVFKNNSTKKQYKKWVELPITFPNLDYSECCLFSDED
The data set can be described thus: Agonist activity at human MDA5 expressed in HEK293 cells assessed as induction of IFN-inducible ISG54 promoter activity up to 10 uM after overnight incubation by secreted lucia luciferase reporter gene assay. It counts as cell-based. To be noted: dose microM <=10. A digest of the protocol: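 HEK293 cells stably expressing individual human TLRs or other innate immune receptors, used as reporter gene assays. Minimum effective concentration defined as the level giving a 3-fold rise over background.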

The nature of data set [3]: Drug absorption in Beagle dog at 0.5 mg/kg, po administered via gavage by HPLC-MS analysis. The class given is ADME, organism-based, Canis lupus familiaris. The conditions noted are these: in vivo, read-out: Drug absorption. A digest of the protocol:
(§1)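 Oral dosing in 2% ethanol/40% PEG 300/58% 0.01N HCl: Sprague Dawley rats 5 mg/kg, beagle dogs 0.5 mg/kg, cynomolgus monkeys 3 mg/kg.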

A short description of data set [4]: Clearance in Beagle dog at 0.25 mg/kg, iv administered as 30 mins infusion by HPLC-MS analysis. It counts as ADME, organism-based, Canis lupus familiaris. The conditions noted are these: in vivo. The method in brief:
(§2)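 30-min intravenous infusion: Sprague Dawley rats 1 mg/kg, beagle dogs 0.25 mg/kg, cynomolgus monkeys 0.1 mg/kg; n = 3 per species, reported as mean ± SD.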

Data set [5] is described as follows: Apparent permeability across basolateral to apical side in human Caco2 cells measured after 1 to 2 hrs by LC-MS/MS analysis. The conditions noted are these: Caco-2. (Caco-2 monolayers are a common model of the intestinal barrier.)
The nature of data set [6]: Half life in Sprague-Dawley rat at 1 mg/kg, iv administered as 30 mins infusion by HPLC-MS analysis. The class given is ADME, organism-based. The conditions noted are these: in vivo. A digest of the protocol: as §2
A short description of data set [7]: Drug excretion in bile duct-cannulated Sprague-Dawley rat bile. The class given is ADME. To be noted: in vivo.
Data set [8] can be described thus: Clearance in human hepatic microsomes at 2 uM measured up to 60 mins in presence of NADPH generating system by LC-MS/MS analysis. It counts as ADME, Microsome. To be noted: liver microsomes. For orientation: Microsomes from liver hold many membrane-bound enzymes, among them those of drug oxidation.
Data set [9] in a line: AUC (infinity) in Beagle dog at 0.5 mg/kg, po administered via gavage by HPLC-MS analysis. Set-up: route oral, time infinity, dose 0.5 mg/kg. The class given is ADME, organism-based, Canis lupus familiaris. The conditions noted are these: in vivo. A digest of the protocol: as §1
Data set [10] in a line: Drug metabolism in human hepatocytes assessed as hydroxyl oxidation to the acid. It counts as ADME, cell-based, Hepatocyte.
A short description of data set [11]: Cmax in Sprague-Dawley rat at 5 mg/kg, po administered via gavage by HPLC-MS analysis. It counts as ADME, organism-based. Set-up: route oral, dose 5 mg/kg. The conditions noted are these: in vivo. The method in brief: as §1

pEC50: −log10 of the molar value. Calls of active or inactive are those of the source.

In the case of `CCCC[C@](C)(CO)Nc1nc(N)nc2cc(F)cnc12` [SELGANTOLIMOD], the pEC50 in data set [1] was under 4.30. The result in [2] was inactive. In [3], the Fa was determined as 28%. This compound also gave a clearance in data set [4] of 20 mL/min/kg. Besides, the Papp B→A in data set [5] stood at 11 ×10⁻⁶ cm/s. The same compound showed a half-life in data set [6] of 1.45 h. Further, in data set [7], the Drug excretion result is “Active”. Besides, the CLhep predicted at 2 µM in data set [8] was 16.7 mL/min/kg. The same compound displayed an AUC(0-inf) in data set [9] of 0.0118 µM·h. In addition, the Drug metabolism result in [10] is reported as “Metabolite_Detected”. The peak level in [11] (Cmax) was 517 nM.

In general, pEC50 refers to the negative decadic logarithm of the EC50, by convention in mol/L. By clearance is commonly meant the rate of elimination divided by the concentration. Higher therefore signals a high capacity for elimination. By Papp B→A is commonly meant the apparent permeability from the basolateral to the apical side of a cell layer. As usually defined, the half-life is the time in which the quantity being followed falls by half. The term AUC(0-inf) denotes total exposure, with the tail of the curve extrapolated. Read a high AUC(0-inf) as high exposure. Usually Cmax stands for the highest concentration seen after dosing.
